The source made the active and inactive calls. The calls are words filed in the database; no cut-off is given here.
Assays:
[1] = Half life in Sprague-Dawley rat at 100 mg/kg, po administered via gavage; format: ADME, organism-based; details: in vivo
Procedure, shortened: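 Male Sprague–Dawley rats received 100 mg/kg by oral gavage, with n = 3. Plasma half-life was taken from the pharmacokinetic profile alongside Cmax, AUC(0–t) and oral bioavailability.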

[2] = Half life in rat liver microsomes at 3 uM; format: ADME, Microsome
[3] = Oral bioavailability in Sprague-Dawley rat at 100 mg/kg administered via gavage; format: ADME, organism-based; details: in vivo
[4] = Permeability coefficient, Kp in human Caco2 cells; format: ADME, cell-based; details: Caco-2, read-out: Kp
[5] = Cmax in Sprague-Dawley rat at 100 mg/kg, po administered via gavage; format: ADME, organism-based; design: dose 100 mg/kg, route oral; details: in vivo
Mu-type opioid receptor [6] = biological target: T1, Mu-type opioid receptor (Homo sapiens, UniProt P35372); experiment: Antagonist activity at human recombinant mu opioid receptor expressed in CHO-K1 cell membranes assessed as intrinsic activity at 10 pM to 20 uM incubated for 30 mins in presence of Eu-GTP by DELFIA GTP binding assay relative to DAMGO
T1 sequence (P35372 whole entry): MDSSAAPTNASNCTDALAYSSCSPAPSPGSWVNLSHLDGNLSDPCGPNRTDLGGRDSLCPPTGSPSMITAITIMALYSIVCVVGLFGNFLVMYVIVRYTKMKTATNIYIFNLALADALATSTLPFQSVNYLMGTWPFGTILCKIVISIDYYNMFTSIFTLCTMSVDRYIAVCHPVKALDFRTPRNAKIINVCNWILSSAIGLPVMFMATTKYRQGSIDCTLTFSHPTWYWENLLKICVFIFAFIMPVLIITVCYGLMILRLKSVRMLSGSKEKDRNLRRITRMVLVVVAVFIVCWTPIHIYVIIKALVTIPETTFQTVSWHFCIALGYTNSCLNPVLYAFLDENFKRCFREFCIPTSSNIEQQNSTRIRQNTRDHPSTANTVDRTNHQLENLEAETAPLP

[7] = AUC(0 to t) in Sprague-Dawley rat at 100 mg/kg, po administered via gavage; format: ADME, organism-based; details: in vivo
Mus musculus [8] = experiment: Inhibition of morphine-induced delays in gastric emptying in po dosed ICR mouse administered via gavage pretreated with compound and 30 mins later injected with morphine followed 5 mins later by ingestion of test meal and measured after 60 mins; format: functional; details: for ED50: read-out: ID50 (the source's name)
Procedure, shortened: (§1)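 Mice dosed orally; reversal of morphine-induced delay in intestinal transit, delay in gastric emptying, or hot plate antinociception measured; dose-dependent responses fitted to give ID50 in mg/kg.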

[9] = Oral bioavailability in human; format: ADME, organism-based; details: in vivo
Mus musculus [10] = experiment: Inhibition of morphine-induced delays in intestinal transit in po dosed ICR mouse administered via gavage pretreated with compound and 30 mins later injected with morphine followed 5 mins later by ingestion of test meal and measured after 60 mins; format: functional; details: for ED50: read-out: ID50 (the source's name); procedure, shortened: as §1
[11] = Half life in human liver microsomes at 3 uM; format: ADME, Microsome
[12] = Half life in dog liver microsomes at 3 uM; format: ADME, Canis lupus familiaris, Microsome
[13] = Drug uptake in rat cerebrospinal fluid at 20 mg/kg, po; format: ADME, organism-based; details: in vivo
Procedure, shortened: (§2)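 Rats given 20 mg/kg orally; CSF, brain and plasma concentrations measured to estimate CNS penetration.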

Mus musculus [14] = organism: Mus musculus; experiment: Peripheral selectivity index, ratio of ID50 for inhibition of morphine-induced antinociceptive activity in ICR mouse to ID50 for inhibition of morphine-induced delays in intestinal transit in ICR mouse; format: functional
Procedure, shortened: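 Mice were dosed orally with antagonist at several doses and challenged with morphine. ID50 values were taken from dose-dependent reversal of morphine-induced hot plate antinociception (CNS) and of morphine-induced delay in intestinal transit (peripheral). The index is the hot plate ID50 divided by the intestinal transit ID50.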

[15] = biological target: T2, Delta-type opioid receptor (Homo sapiens, UniProt P41143); experiment: Antagonist activity at human recombinant delta opioid receptor expressed in CHO-K1 cell membrane assessed as inhibition of DPDPE-induced [35S]-GTPgammaS binding incubated for 30 mins by time resolved fluorescence assay
T2 sequence (P41143 whole entry): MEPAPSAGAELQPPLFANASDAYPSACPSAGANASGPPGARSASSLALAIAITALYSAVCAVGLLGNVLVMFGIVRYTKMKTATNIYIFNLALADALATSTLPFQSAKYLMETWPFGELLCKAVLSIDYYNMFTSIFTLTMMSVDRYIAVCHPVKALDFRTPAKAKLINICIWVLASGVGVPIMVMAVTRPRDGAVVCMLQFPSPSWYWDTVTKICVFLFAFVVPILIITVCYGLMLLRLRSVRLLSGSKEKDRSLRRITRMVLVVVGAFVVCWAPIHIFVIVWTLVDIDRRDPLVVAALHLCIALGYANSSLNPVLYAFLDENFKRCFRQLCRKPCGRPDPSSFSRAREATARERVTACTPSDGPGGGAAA

[16] = AUC(0 to t) in Sprague-Dawley rat at 5 mg/kg, po administered via gavage; format: ADME, organism-based; details: in vivo
Mus musculus [17] = experiment: Inhibition of morphine-induced antinociceptive activity in po dosed ICR mouse administered via gavage pretreated with compound and 30 mins later injected with morphine and measured after 30 mins by hot plate test; format: functional; details: for ED50: read-out: ID50 (the source's name); procedure, shortened: as §1
Mus musculus [18] = experiment: Inhibition of morphine-dependent CNS-mediated withdrawal response in Swiss Webster mouse at 30 mg/kg, po after 60 mins; format: functional, organism-based
Canis familiaris [19] = experiment: Inhibition of loperamide-induced gastrointestinal contraction in Beagle dog at 3 mg/kg, po incubated with compound followed 15 mins later by treated with loperamide and measured for 30 mins; format: functional, organism-based; details: Canis lupus familiaris
[20] = Efflux ratio of permeability in human Caco2 cells; format: ADME, cell-based; details: Caco-2
[21] = biological target: T3, Kappa-type opioid receptor (Cavia porcellus, UniProt P41144); experiment: Displacement of [3H]-DPN from guinea pig kappa opioid receptor expressed in CHO-K1 cell membranes by radioligand binding assay
T3 sequence (P41144 whole entry): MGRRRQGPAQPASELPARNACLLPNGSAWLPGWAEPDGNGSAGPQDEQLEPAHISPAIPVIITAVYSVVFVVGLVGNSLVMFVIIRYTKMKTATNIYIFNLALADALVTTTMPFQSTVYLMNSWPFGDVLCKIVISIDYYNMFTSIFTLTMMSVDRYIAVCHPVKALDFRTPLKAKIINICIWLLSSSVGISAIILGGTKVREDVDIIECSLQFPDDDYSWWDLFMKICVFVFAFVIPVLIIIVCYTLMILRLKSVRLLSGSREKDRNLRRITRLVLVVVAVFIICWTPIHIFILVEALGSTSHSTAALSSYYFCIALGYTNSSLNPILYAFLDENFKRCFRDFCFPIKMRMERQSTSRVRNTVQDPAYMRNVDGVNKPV
Procedure, shortened: (§3)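 Membranes from CHO-K1 cells stably transfected with human recombinant μ or δ receptor, or guinea pig κ receptor; competition with [3H]-DPN radioligand; affinity reported as pKi.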

Mu-type opioid receptor [22] = biological target: Mu-type opioid receptor (Cavia porcellus, UniProt P97266); experiment: Antagonist activity at mu opioid receptor in guinea pig ileum assessed as inhibition of electric field stimulated contractions incubated for 15 mins in presence of endomorphin-1; format: tissue-based; details: read-out: pA2 (converted)
Mu-type opioid receptor (Cavia porcellus, UniProt P97266), sequence (P97266 whole entry): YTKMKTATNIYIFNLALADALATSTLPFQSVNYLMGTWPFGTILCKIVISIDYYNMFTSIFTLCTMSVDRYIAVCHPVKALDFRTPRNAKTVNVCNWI

Canis familiaris [23] = experiment: Reversal of morphine-induced antinociception in Beagle dog at 3 mg/kg, po treated with compound prior to morphine challenge measured after 15 to 45 mins by hot plate test; format: functional, organism-based; details: Canis lupus familiaris
Rattus norvegicus [24] = experiment: Reversal of morphine-induced antinociception in Sprague-Dawley rat at >60 mg/kg, po pretreated for 30 mins followed by morphine injection and measured after 60 mins by hot plate test; format: functional, organism-based
[25] = Half life in Sprague-Dawley rat at 5 mg/kg, po administered via gavage; format: ADME, organism-based; details: in vivo
[26] = Oral bioavailability in Sprague-Dawley rat at 5 mg/kg administered via gavage; format: ADME, organism-based; details: in vivo
Mus musculus [27] = organism: Mus musculus; experiment: Peripheral selectivity index, ratio of ID50 for inhibition of morphine-induced delays in gastric emptying in ICR mouse to ID50 for inhibition of morphine-induced delays in intestinal transit in ICR mouse; format: functional
[28] = biological target: T2, Delta-type opioid receptor; experiment: Displacement of [3H]-DPN from recombinant human delta opioid receptor expressed in CHO-K1 cell membranes by radioligand binding assay; procedure, shortened: as §3
[29] = Oral bioavailability in fasted male Beagle dog; format: ADME, organism-based, Canis lupus familiaris; details: in vivo
[30] = Drug uptake in rat brain at 20 mg/kg, po; format: ADME, organism-based; details: in vivo; procedure, shortened: as §2
Canis familiaris [31] = experiment: Reversal of morphine-induced sedation in Beagle dog at 3 mg/kg, po administered with compound prior to morphine challenge and measured up to 120 mins post-mophine administration; format: functional, organism-based; details: Canis lupus familiaris
[32] = Protein binding in human plasma; format: ADME, cell-free; details: read-out: PPB
Mu-type opioid receptor [33] = biological target: T1, Mu-type opioid receptor; experiment: Displacement of [3H]-DPN from recombinant human mu opioid receptor expressed in CHO-K1 cell membranes by radioligand binding assay; procedure, shortened: as §3
[34] = Cmax in Sprague-Dawley rat at 5 mg/kg, po administered via gavage; format: ADME, organism-based; design: dose 5 mg/kg, route oral; details: in vivo
Rattus norvegicus [35] = experiment: Reversal of castor oil-induced diarrhea in po dosed Sprague-Dawley rat po administered with compound and loperamide at 45 mins and 15 mins prior to castor oil administration and measured after 2 hrs; format: functional; details: read-out: ID50 (the source's name)
[36] = Oral bioavailability in fasted female Beagle dog; format: ADME, organism-based, Canis lupus familiaris; details: in vivo
Mesocricetus auratus = organism: Mesocricetus auratus; experiment: Antagonist activity at delta opiod receptor in golden syrian hamster vas deferens assessed as inhibition of electric field stimulated tissue contraction incubated for 15 mins in presence of […]
[37] = biological target: T3, Kappa-type opioid receptor; experiment: Antagonist activity at kappa opioid receptor in guinea pig ileum assessed as inhibition of electric field stimulated tissue contraction incubated for 15 mins in presence of U69593; format: tissue-based; details: read-out: pA2 (converted)
MDR1 = experiment: Efflux ratio of permeability in dog MDCK-MDR1 cells; format: ADME, cell-based, Canis lupus familiaris
Mu-type opioid receptor [38] = biological target: T1, Mu-type opioid receptor; experiment: Antagonist activity at human recombinant mu opioid receptor expressed in CHO-K1 cell membrane assessed as inhibition of DAMGO-induced GTP binding incubated for 30 mins in presence of Eu-GTP by DELFIA GTP binding assay
[39] = biological target: Kappa-type opioid receptor (Cavia porcellus) (UniProt P41144); experiment: Antagonist activity at guinea pig recombinant kappa opioid receptor expressed in CHO-K1 cell membrane assessed as inhibition of U69593-induced [35S]-GTPgammaS binding incubated for 30 mins by time resolved fluorescence assay
Kappa-type opioid receptor (Cavia porcellus), sequence (P41144 whole entry): as the sequence (P41144 whole entry) above

Rattus norvegicus [40] = experiment: Reversal of loperamide-induced delay in gastric emptying in po dosed Sprague-Dawley rat administered with compound and loperamide at 35 mins and 5 mins prior to test meal respectively measured after 60 mins; format: functional; details: read-out: ID50 (the source's name)
[41] = AUC(0 to t) in Sprague-Dawley rat at 10 mg/kg, po administered via gavage; format: ADME, organism-based; details: in vivo
[42] = Oral bioavailability in Sprague-Dawley rat at 10 mg/kg administered via gavage; format: ADME, organism-based; details: in vivo
[43] = Cmax in Sprague-Dawley rat at 10 mg/kg, po administered via gavage; format: ADME, organism-based; design: dose 10 mg/kg, route oral; details: in vivo

C[N+]1(CC2CC2)CC[C@]23c4c5ccc(O)c4O[C@H]2C(=O)CC[C@@]3(O)[C@H]1C5.[Br-] (some centres undefined) [METHYLNALTREXONE BROMIDE]
half-life [1]: 2.8 h
half-life at 3 µM [2]: > 1.5 h
bioavailability [3]: 2.6%
Papp [4]: 2 ×10⁻⁶ cm/s
Cmax [5]: 570 ng/mL
Intrinsic activity (Mu-type opioid receptor [6]): 19%
AUC(0-t) [7]: 490 ng·h/mL
ED50 (Mus musculus [8]): 25 mg/kg
bioavailability [9]: < 1%
ED50 (Mus musculus [10]): 67 mg/kg
half-life at 3 µM [11]: > 1.5 h
half-life at 3 µM [12]: > 1.5 h

NC(=O)c1cccc([C@H]2C[C@H]3CC[C@@H](C2)N3CCN(CC2CCCCC2)C(=O)[C@@H](O)CO)c1.O=S(=O)(O)O [AXELOPRAN SULFATE]
Drug uptake [13]: < 2%
Selectivity Index (Mus musculus [14]): 40
pKb [15]: 8.8
AUC(0-t) [16]: 470 ng·h/mL
inhibition (Mus musculus [17]): Dose-dependent effect
ED50 (Mus musculus [17]): 14 mg/kg
inhibition (Mus musculus [18]): inactive
half-life at 3 µM [2]: 1.45 h
inhibition (Canis familiaris [19]): Active
efflux ratio [20]: 10
Papp [4]: 5 ×10⁻⁶ cm/s
Ki [21]: 0.126 nM
Kb (Mu-type opioid receptor [22]): 0.0794 nM
Intrinsic activity (Mu-type opioid receptor [6]): -3%
inhibition (Canis familiaris [23]): Active
inhibition (Rattus norvegicus [24]): Active
half-life [25]: 1.3 h
bioavailability [26]: 27%
Selectivity Index (Mus musculus [27]): 161
Ki [28]: 1.58 nM
bioavailability [29]: 45%
Drug uptake [30]: < 2%
inhibition (Canis familiaris [31]): Active
fraction unbound [32]: 0.7 to 0.77
Ki (Mu-type opioid receptor [33]): 0.158 nM
Cmax [34]: 210 ng/mL
inhibition (Mus musculus [8]): Dose-dependent effect
ED50 (Mus musculus [8]): 0.087 mg/kg
ED50 (Rattus norvegicus [35]): 0.01 mg/kg
bioavailability [36]: 29%
inhibition (Mus musculus [10]): Dose-dependent effect
ED50 (Mus musculus [10]): 0.35 mg/kg
pKb (Mesocricetus auratus): 8.4
Kb [37]: 1.58 nM
efflux ratio (MDR1): 24
pKb (Mu-type opioid receptor [38]): 9.6
pKb [39]: 9.5
half-life at 3 µM [11]: 1.5 h
ED50 (Rattus norvegicus [40]): 0.24 mg/kg
half-life at 3 µM [12]: 0.45 h

C[C@H]1CN(C[C@H](Cc2ccccc2)C(=O)NCC(=O)O)CC[C@H]1c1cccc(O)c1
Selectivity Index (Mus musculus [14]): >8
AUC(0-t) [41]: 2 ng·h/mL
ED50 (Mus musculus [17]): > 20 mg/kg
half-life at 3 µM [2]: > 1.5 h
bioavailability [42]: 0.1%
Papp [4]: 3 ×10⁻⁶ cm/s
Ki [21]: 5.01 nM
Intrinsic activity (Mu-type opioid receptor [6]): -7%
Selectivity Index (Mus musculus [27]): >33
Ki [28]: 5.01 nM
Cmax [43]: 10 ng/mL
Ki (Mu-type opioid receptor [33]): 0.316 nM
ED50 (Mus musculus [8]): 0.6 mg/kg
bioavailability [9]: 6%
ED50 (Mus musculus [10]): 2.5 mg/kg
half-life at 3 µM [11]: > 1.5 h
half-life at 3 µM [12]: > 1.5 h

From ChEMBL document CHEMBL4406921, “Discovery of Axelopran (TD-1211): A Peripherally Restricted μ-Opioid Receptor Antagonist” (ACS Med Chem Lett, 2019)
